Data reported in ChEMBL document CHEMBL4699650, “SAR Investigation and Discovery of Water-Soluble 1-Methyl-1,4-dihydroindeno[1,2-c]pyrazoles as Potent Tubulin Polymerization Inhibitors” (J Med Chem, 2020).
Active and inactive are the calls of the source. The rule behind the calls is not given here.

Legend:
[1] = system: HepG2; assay: Antiproliferation activity against human HepG2 cells assessed as cell growth inhibition measured after 72 hrs by MTT assay; format: functional
In short: (§1)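 Cells grown in RPMI-1640 with 10% FBS at 37 °C, 5% CO2, seeded at 4−7 × 10³ cells/well and left to adhere overnight. Exposed to a range of concentrations for 72 h, then MTT (2.5 mg/mL stock) added for 4 h. Formazan dissolved in DMSO and absorbance read at 570 nm. GI50 taken as the concentration giving 50% growth inhibition, reported as mean ± SD of at least three independent experiments.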

[2] = system: A549; assay: Antiproliferation activity against human A549 cells assessed as cell growth inhibition measured after 72 hrs by MTT assay; format: functional; in short: as §1
[3] = system: HCT-116; assay: Antiproliferation activity against human HCT116 cells assessed as cell growth inhibition measured after 72 hrs by MTT assay; format: functional; in short: as §1
[4] = Inhibition of porcine brain tubulin polymerization measured every 60 sec for 60 mins in presence of GTP by fluorescence assay; parameters: species or system Sus scrofa
In short: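 Fluorescence kit assay using 2 mg/mL porcine brain tubulin with 2 mM MgCl₂, 0.5 mM EGTA, 1 mM GTP and 15% glycerol. Compound at various concentrations preincubated 1 min at 37 °C before adding the tubulin mix. Read at ex 355/em 460 nm every 60 s for 60 min. IC50 is the concentration giving 50% inhibition at 60 min; mean ± SD of ≥3 independent experiments.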

[5] = target: Tubulin beta (Homo sapiens) (UniProt P68371+Q9H4B7+Q13509+P04350+Q3ZCM7+P07437+Q13885+Q9BVA1+Q9BUF5+A6NNZ2); assay: Inhibition of N,N'-Ethylenebis(iodoacetamide) binding to beta-tubulin in human HepG2 cells assessed as reduction in EBI/beta-tubulin adduct formation at 5 uM preincubated for 2 hrs followed by EBI addition and measured after 1.5 hrs by Western blot analysis; format: cell-based; settings: time 3.5 hrs
In short: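 HepG2 seeded 5 × 10⁵ cells/well, adhered overnight. Lysate protein (20 μg) run on 10% polyacrylamide gel on ice and transferred to PVDF. Probed with anti-β-tubulin 16 h at 4 °C, then HRP secondary. Chemiluminescence detection.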

[6] = system: HepG2; assay: Inhibition of cell migration in human HepG2 cells at 10 nM measured after 24 hrs by inverted light microscopy method based wound healing assay relative to control; format: functional
In short: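 Confluent HepG2 monolayer (seeded 3 × 10⁵ cells/well) scratched with a pipette tip and washed with PBS. Incubated in serum-free DMEM with compound at 2.5, 5 or 10 nM for 24 h; CA-4 run in parallel, DMSO as vehicle. Wound imaged at 0 and 24 h by inverted microscope and compared with control.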

[7] = Cytotoxicity against human L02 cells assessed as assessed as cell growth inhibition measured after 72 hrs by MTT assay; format: cell-based
In short: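 LO2 normal liver cells cultured in RPMI-1640/10% FBS at 37 °C, 5% CO2 and seeded at 4−7 × 10³ cells/well. Graded concentrations applied for 72 h, then MTT readout at 570 nm. GI50 is the concentration giving 50% growth inhibition, mean ± SD of at least three independent experiments.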

[8] = Antiproliferation activity against human A549/Taxol cells assessed as cell growth inhibition measured after 72 hrs by MTT assay; format: functional; in short: as §1
[9] = Resistance index, ratio of GI50 for antiproliferation activity against human A549/Taxol cells to GI50 for antiproliferation activity against human A549 cells assessed as cell growth inhibition measured after 72 hrs by MTT assay
[10] = Selectivity index, ratio of GI50 for cytotoxicity against human L02 cells to GI50 for antiproliferation activity against human HepG2 cells assessed as cell growth inhibition measured after 72 hrs by MTT assay; format: toxicity, cell-based; settings: L02 cells and HepG2 cells, read-out: RatioGI50
In short: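 MTT assay: cells seeded 4–7 × 10³/well, adhered overnight, exposed to a concentration series for 72 h. MTT (2.5 mg/mL stock) added for 4 h, crystals dissolved in DMSO, absorbance read at 570 nm. GI50 is mean ± SD of ≥3 independent experiments. Selectivity = GI50 on normal LO2 / GI50 on HepG2. Resistance fold = GI50 on resistant cells / GI50 on sensitive cells.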

[11] = system: HepG2; assay: Induction of apoptosis in human HepG2 cells assessed as PARP cleavage at 20 nM incubated for 24 hrs by western blot analysis; format: functional, cell-based
In short: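 Lysates (20 μg protein) run on 10% polyacrylamide gel, transferred to PVDF, blocked in 5% nonfat milk, probed overnight at 4 °C for cleaved PARP. HRP secondary, ECL detection, densitometry; one-way ANOVA with Dunnett's test vs control.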

SMILES | GI50 [1] | GI50 [2] | GI50 [3] | IC50 [4] | inhibition [5] | inhibition at 0.01 µM [6] | GI50 at 72 h [7] | GI50 [8] | RatioGI50 [9] | selectivity ratio at 72 h [10] | Activity [11]
CCOc1cc2c(cc1OCCCN)-c1c(c(Nc3cccc(C#N)c3)nn1C)C2 | 3.8 nM | 20.8 nM | 6.4 nM | 5700 nM | – | – | – | – | – | – | –
CC[C@]1(O)C[C@H]2CN(CCc3c([nH]c4ccccc34)[C@@](C(=O)OC)(c3cc4c(cc3OC)N(C=O)[C@H]3[C@@](O)(C(=O)OC)[C@H](OC(C)=O)[C@]5(CC)C=CCN6CC[C@]43[C@@H]65)C2)C1 | – | – | – | – | inactive | – | – | – | – | – | –
CCOc1cc2c(cc1OCC(N)=O)-c1c(c(Nc3cccc(C(=O)OC)c3)nn1C)C2 | 4.3 nM | 3 nM | 9.7 nM | 4500 nM | – | – | – | – | – | – | –
CCCOc1cc2c(cc1OCC)Cc1c(Nc3cccc(OCC)c3)nn(C)c1-2 | 397 nM | 512 nM | 129 nM | 14600 nM | – | – | – | – | – | – | –
CCOc1cc2c(cc1OCC(=O)NC)-c1c(c(Nc3cccc(C(=O)OC)c3)nn1C)C2 | 10.2 nM | 78.1 nM | 37.1 nM | 6300 nM | – | – | – | – | – | – | –
CCOc1cccc(Nc2nn(C)c3c2Cc2cc(OCC)c(OCCCO)cc2-3)c1 | 15.7 nM | 94.4 nM | 10.4 nM | 5800 nM | – | – | – | – | – | – | –
CCOc1cccc(Nc2nn(C)c3c2Cc2cc(OCc4ccc(OC)cc4)c(OCC(N)=O)cc2-3)c1 | 3070 nM | 3080 nM | 16600 nM | > 20000 nM | – | – | – | – | – | – | –
CCOc1cc2c(cc1OCCCN)-c1c(c(Nc3cccc(C(=O)CC)c3)nn1C)C2 | 2.1 nM | 7.6 nM | 4 nM | 3100 nM | – | – | – | – | – | – | –
CCNc1cccc(Nc2nn(C)c3c2Cc2cc(OCC)c(OCC(N)=O)cc2-3)c1 | 107 nM | 356 nM | 432 nM | 10800 nM | – | – | – | – | – | – | –
CCOC(=O)c1cccc(Nc2nn(C)c3c2Cc2cc(OCC)c(OCCCO)cc2-3)c1 | 3.3 nM | 5.3 nM | 7.7 nM | 3500 nM | – | – | – | – | – | – | –
CCOc1cc2c(cc1OCC(N)=O)-c1c(c(Nc3cccc(C#N)c3)nn1C)C2 | 66.9 nM | 166 nM | 361 nM | 9900 nM | – | – | – | – | – | – | –
COc1ccc(/C=C\c2cc(OC)c(OC)c(OC)c2)cc1O [COMBRETASTATIN A4] | 6.1 nM | 4.8 nM | 2.4 nM | 2300 nM | – | 47% | 333 nM | 20.4 nM | 4 | 55 | –
CCOc1cc2c(cc1OCCCO)-c1c(c(Nc3cccc(C(=O)NC)c3)nn1C)C2 | 2350 nM | 1340 nM | 1480 nM | > 20000 nM | – | – | – | – | – | – | –
CCOc1cccc(Nc2nn(C)c3c2Cc2cc(O)c(OCC(N)=O)cc2-3)c1 | 5330 nM | 15200 nM | 4660 nM | > 20000 nM | – | – | – | – | – | – | –
CCOc1cccc(Nc2nn(C)c3c2Cc2cc(OC)c(OCC(N)=O)cc2-3)c1 | 15 nM | 19.6 nM | 26.5 nM | 13400 nM | – | – | – | – | – | – | –
CC(=O)O[C@H]1C(=O)[C@@]2(C)[C@H]([C@H](OC(=O)c3ccccc3)[C@]3(O)C[C@H](OC(=O)[C@H](O)[C@@H](NC(=O)c4ccccc4)c4ccccc4)C(C)=C1C3(C)C)[C@]1(OC(C)=O)CO[C@@H]1C[C@@H]2O [PACLITAXEL] | – | – | – | – | – | – | 30.8 nM | 935 nM | 246 | 12 | –
CCCOc1cc2c(cc1OCC(N)=O)Cc1c(Nc3cccc(OCC)c3)nn(C)c1-2 | 1960 nM | 25400 nM | 1140 nM | > 20000 nM | – | – | – | – | – | – | –
CCOc1cccc(Nc2nn(C)c3c2Cc2cc(OCC)c(OCC(=O)O)cc2-3)c1 | 1640 nM | 8660 nM | 1270 nM | > 20000 nM | – | – | – | – | – | – | –

SMILES | GI50 [1] | GI50 [2] | GI50 [3] | IC50 [4] | inhibition [5] | inhibition at 0.01 µM [6] | GI50 at 72 h [7] | GI50 [8] | RatioGI50 [9] | selectivity ratio at 72 h [10] | Activity [11]
CCOc1cc2c(cc1OCC(=O)NC)-c1c(c(Nc3cccc(C#N)c3)nn1C)C2 | 97.3 nM | 2040 nM | 819 nM | > 20000 nM | – | – | – | – | – | – | –
CCOc1cc2c(cc1OCCCO)-c1c(c(Nc3cccc(C(=O)OC(C)C)c3)nn1C)C2 | 36.7 nM | 164 nM | 103 nM | 7700 nM | – | – | – | – | – | – | –
CCOc1cc2c(cc1OCCCO)-c1c(c(Nc3cccc(C(=O)O)c3)nn1C)C2 | > 20000 nM | 18300 nM | 5380 nM | > 20000 nM | – | – | – | – | – | – | –
CCOc1cccc(Nc2nn(C)c3c2Cc2cc(OCC)c(OCCCO)cc2-3)n1 | 15.5 nM | 72 nM | 27.1 nM | 5000 nM | – | – | – | – | – | – | –
CCCOc1cc2c(cc1OCC(N)=O)-c1c(c(Nc3cccc(OCC)c3)nn1C)C2 | 55.6 nM | 426 nM | 230 nM | 11000 nM | – | – | – | – | – | – | –
CCOc1cc2c(cc1OCC(N)=O)-c1c(c(Nc3cccc(C(=O)CC)c3)nn1C)C2 | 9.2 nM | 21.4 nM | 27 nM | 4100 nM | – | – | – | – | – | – | –
CCOc1cccc(Nc2nn(C)c3c2Cc2cc(OCC)c(OCC(N)=O)cc2-3)n1 | 17.1 nM | 62.5 nM | 19 nM | 4100 nM | – | – | – | – | – | – | –
COc1cc2c(c(OC)c1OC)-c1ccc(OC)c(=O)cc1[C@@H](NC(C)=O)CC2 | – | – | – | – | – | – | – | – | – | – | Active
CCCCOc1cc2c(cc1OCC(N)=O)-c1c(c(Nc3cccc(OCC)c3)nn1C)C2 | 2760 nM | 19900 nM | 4770 nM | > 20000 nM | – | – | – | – | – | – | –
CCOc1cccc(Nc2nn(C)c3c2Cc2cc(OCC)c(OCCCNC(C)=O)cc2-3)c1 | 364 nM | 935 nM | 197 nM | > 20000 nM | – | – | – | – | – | – | –
CCOc1cc2c(cc1OCCCO)-c1c(c(Nc3cccc(C#N)c3)nn1C)C2 | 42.9 nM | 176 nM | 151 nM | 9100 nM | – | – | – | – | – | – | –
CCOc1cc2c(cc1OCC(N)=O)-c1c(c(Nc3cccc(C(=O)NC)c3)nn1C)C2 | 642 nM | 13100 nM | 2100 nM | > 20000 nM | – | – | – | – | – | – | –
CCOc1cc2c(cc1OCCCO)-c1c(c(Nc3cccc(C(=O)CC)c3)nn1C)C2 | 13.6 nM | 38.2 nM | 24.5 nM | 5300 nM | – | – | – | – | – | – | –
CCOc1cc2c(cc1OCC(N)=O)-c1c(c(Nc3cccc(C(=O)OC(C)C)c3)nn1C)C2 | 25.3 nM | 121 nM | 36.4 nM | 8000 nM | – | – | – | – | – | – | –
CCOC(=O)c1cccc(Nc2nn(C)c3c2Cc2cc(OCC)c(OCC(N)=O)cc2-3)c1 | 3.4 nM | 12 nM | 4.5 nM | 3900 nM | – | – | – | – | – | – | –
CCOc1cc2c(cc1OCCCO)-c1c(c(Nc3cccc(C(=O)OC)c3)nn1C)C2 | 7.1 nM | 8.1 nM | 12.3 nM | 5900 nM | – | – | – | – | – | – | –
CCOc1ccc(Nc2nn(C)c3c2Cc2cc(OCC)c(OCC(N)=O)cc2-3)cc1 | 1910 nM | 15000 nM | 4310 nM | > 20000 nM | – | – | – | – | – | – | –
